Measured values from different studies.
Compare with care: the assays were run in different laboratories.
Target: Aurora kinase C (AURKC, Homo sapiens, UniProt Q9UQB9)
Sequence (Q9UQB9 1-309, as in one of the studies): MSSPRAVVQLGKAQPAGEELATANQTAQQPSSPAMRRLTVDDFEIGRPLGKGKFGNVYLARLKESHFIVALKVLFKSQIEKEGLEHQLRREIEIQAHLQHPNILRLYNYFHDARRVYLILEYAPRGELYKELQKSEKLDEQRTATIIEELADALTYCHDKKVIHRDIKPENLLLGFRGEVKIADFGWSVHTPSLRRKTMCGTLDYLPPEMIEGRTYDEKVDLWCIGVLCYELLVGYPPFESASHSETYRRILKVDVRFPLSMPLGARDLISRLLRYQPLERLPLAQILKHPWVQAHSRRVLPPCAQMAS

| SMILES | assay | setting | quantity | result |
| --- | --- | --- | --- | --- |
| C1=C/COCc2cc(ccc2OCCN2CCCC2)Nc2nccc(n2)-c2cccc(c2)COC/1 | binding | 0.1 µM | remaining binding | 96% |
| CO[C@@H]1[C@H](N(C)C(=O)c2ccccc2)C[C@H]2O[C@]1(C)n1c3ccccc3c3c4c(c5c6ccccc6n2c5c31)C(=O)NC4 | enzyme activity, inhibitor | 1 µM | inhibition | 99% |
| COc1ccc2oc(-c3ccc4nc(N)oc4c3)c/c(=N\c3ccccc3NC(=O)CCN)c2c1 | binding | 1 µM | remaining binding | 106% |
| CC(C)S(=O)(=O)c1ccc2nccc(Nc3ccc4sc(C5CCCC5)nc4c3)c2c1 | enzyme activity, inhibitor | 1 µM | activity vs control | 101% |
| CC#CC(=O)N1CCC[C@H]1c1nc(-c2ccc(C(=O)Nc3ccccn3)cc2)c2c(N)nccn12 | enzyme activity, inhibitor | 1 µM | inhibition | 18% |
| CNS(=O)(=O)c1ccc(Nc2ncc(C(F)(F)F)c(N3CCC[C@](C)(O)C3)n2)c(C)c1 | binding, competition with immobilised ligand | 1 µM | remaining binding | 37% |
| COc1ccc2[nH]c3c4[nH]c5ccc(OC)cc5c4c4c(c3c2c1)C(=O)NC4=O | binding, competition with immobilised ligand | 1 µM | remaining binding | 17% |
| CCCCC(=O)Nc1ccc(-c2ccc3ncn(CCC)c(=O)c3c2)cn1 | binding, competition with immobilised ligand | 0.5 µM | remaining binding | 83% |
| Cc1ccc(NC(=O)c2ccnc(C(F)(F)F)c2)cc1-c1cc(OCCO)nc(N2CCOCC2)c1 | binding, competition with immobilised ligand | 1 µM | remaining binding | 83% |
| C[C@]1(O)CCCN(c2nc(Nc3ccc(S(=O)(=O)N[C@H]4CC[C@H](CN5CCN(c6ccc(C7CCC(=O)NC7=O)cc6F)CC5)CC4)cc3F)ncc2C(F)(F)F)C1 (stereo partly shown) | binding, competition with immobilised ligand | 1 µM | remaining binding | 97% |
